One may read the Ki as the equilibrium dissociation constant of an inhibitor or competing ligand from its target.

Experiment [1] is described as follows: Inhibition of recombinant C-terminal His-tagged SARS coronavirus 1 3CL protease using Boc-Abu-Tle-Leu-Gln-AMC as substrate incubated for 5 mins by Cheng-Prusoff equation analysis. Further details: species or system Severe acute respiratory syndrome-related coronavirus.
In experiment [2] the test system is SARS-CoV-2. Put plainly: Antiviral activity against SARS coronavirus 2 infected in African green monkey Vero cells assessed as blockade of viral proliferation at 25 uM incubated for 48 hrs by cytopathic effect assay. It counts as functional, organism-based. As to conditions: Severe acute respiratory syndrome coronavirus 2.
Experiment [3] can be described thus: Inhibition of recombinant C-terminal His-tagged SARS coronavirus 2 3CL protease using Boc-Abu-Tle-Leu-Gln-AMC as substrate incubated for 5 mins by Cheng-Prusoff equation analysis. Further details: species or system Severe acute respiratory syndrome coronavirus 2. A digest of the protocol:
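His-tagged 3CLpro (8 ng/μL final) was assayed in 50 mM MOPS pH 7.2 with 10 mM NaCl, 1 mM EDTA and 0.01% Triton X-100. Substrate was 50 μM final (about Km) and DMSO 4% final. Inhibitor and substrate were preincubated 5 min at 37 °C, then enzyme was added and fluorescence (ex 360/em 460 nm) read for 10 min. At least 11 concentrations were tested; IC50 came from nonlinear regression and Ki from Cheng–Prusoff. n = 3.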

A short description of experiment [4]: Competitive inhibition of recombinant C-terminal His-tagged SARS coronavirus 2 3CL protease using Boc-Abu-Tle-Leu-Gln-AMC as substrate incubated for 5 mins by plate reader analysis. Further details: species or system Severe acute respiratory syndrome coronavirus 2. An outline of the steps: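 Competitive-inhibition kinetics: fluorogenic substrate at 15, 30, 45, 60 and 75 μM was combined with inhibitor at 0, 10, 20, 30, 40 and 50 nM, and product formation was monitored for 10 min. Data were analysed by Lineweaver–Burk plot and global fit to a competitive model. Three independent experiments were run.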

Calls of active or inactive are those of the source. No cut-off for these calls is given here. Where a SMILES comes first, the peptide text is derived from it. The star is where a group is joined. Cbz = O=C(OCc1ccccc1)*; CF3 = FC(F)(F)*

In the case of `CC(C)C[C@H](NC(=O)[C@@H](NC(=O)[C@H](C)NC(=O)OCc1ccccc1)C(C)C)C(=O)N[C@@H](CCC(N)=O)C(=O)C(F)(F)F` (Cbz-AVLQ-CF3), in experiment [1], the Ki stood at 135000 nM.
Consider `CC(C)C[C@H](NC(=O)c1nc2ccccc2[nH]1)C(=O)N[C@@H](C[C@@H]1CCNC1=O)C(=O)c1nc2ccccc2s1`, for which, in experiment [2], the result was Active. Further, in experiment [3], the Ki stood at 32.1 nM.
Consider `CC(C)C[C@H](NC(=O)[C@@H](NC(=O)OCc1ccccc1)C(C)C)C(=O)N[C@@H](C[C@@H]1CCNC1=O)C(=O)c1nc2ccccc2s1`, for which the Ki in experiment [1] came to 4.1 nM; in experiment [4] it was 19.8 nM; in experiment [3], 14.5 nM. In experiment [2], the result was Active.
